Laboratory results reported in ChEMBL document CHEMBL1152792, “Synthesis and anticonvulsant activity of amino acid-derived sulfamides” (J Med Chem, 2009).
Calls of active or inactive are those of the source. No cut-off for these calls is given here.

Legend:
Mus musculus [1] = assay: Toxicity in albino mouse at 300 mg/kg, ip after 0.5 hrs by rotarod test; assay type: organism-based; parameters: dose 300 mg/kg, route intraperitoneal; conditions: in vivo
How it was run: (§1)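 Neurotoxicity was screened by the standardized rotarod test in the ADD phase I protocol. Adult male albino mice (18–23 g) received compound ip in 30% PEG 400 and 10% water at 0.01 mL/g. Animals were tested 0.5 and 4 h post-dose. Result scored as toxic/tested animals.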

Mus musculus [2] = assay: Toxicity in albino mouse at 100 mg/kg, ip after 0.5 hrs by rotarod test; assay type: organism-based; parameters: dose 100 mg/kg, route intraperitoneal; conditions: in vivo; how it was run: as §1
Mus musculus [3] = assay: Anticonvulsant activity in albino mouse at 100 mg/kg, ip after 4 hrs by PTZ test; assay type: functional, organism-based; parameters: dose 100 mg/kg
How it was run: (§2)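 NIH Anticonvulsant Drug Development (ADD) program phase I screen in adult male albino mice (18–23 g). Compound given ip in 30% PEG 400 and 10% water at 0.01 mL/g body weight. Seizures were induced electrically (MES) or chemically (PTZ), and animals were tested 0.5 and 4 h after dosing. Result scored as protected/tested animals.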

Mus musculus [4] = assay: Toxicity in albino mouse at 100 mg/kg, ip after 4 hrs by rotarod test; assay type: organism-based; parameters: dose 100 mg/kg, route intraperitoneal; conditions: in vivo; how it was run: as §1
Mus musculus [5] = assay: Toxicity in albino mouse at 300 mg/kg, ip after 4 hrs by rotarod test; assay type: organism-based; parameters: dose 300 mg/kg, route intraperitoneal; conditions: in vivo; how it was run: as §1
Mus musculus [6] = assay: Anticonvulsant activity in ip dosed albino mouse after 2 hrs by MES test; assay type: functional
How it was run: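 Phase II quantitative MES test in adult male albino mice (18–23 g). Compound given ip in 30% PEG 400 and 10% water at 0.01 mL/g. Testing was done at the previously determined time of peak effect. Six mice per dose group; ED50 (dose protecting 50% of animals, μmol/kg) calculated from the dose–response curve.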

Mus musculus [7] = assay: Anticonvulsant activity in albino mouse at 30 mg/kg, ip after 4 hrs by MES test; assay type: functional, organism-based; parameters: dose 30 mg/kg; how it was run: as §2
Mus musculus [8] = assay: Anticonvulsant activity in albino mouse at 300 mg/kg, ip after 0.5 hrs by PTZ test; assay type: functional, organism-based; parameters: dose 300 mg/kg; how it was run: as §2
Mus musculus [9] = assay: Toxicity in albino mouse at 30 mg/kg, ip after 0.5 hrs by rotarod test; assay type: organism-based; parameters: dose 30 mg/kg, route intraperitoneal; conditions: in vivo; how it was run: as §1
Mus musculus [10] = species on record: Mus musculus; assay: Ratio of valproic acid ED50 to compound ED50 in albino mouse after 2 hrs by MES test; assay type: functional
How it was run: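 The compound ED50 came from ip dosing in male albino mice (six per dose) at the time of peak effect. The valproate ED50 was taken from earlier literature.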

Mus musculus [11] = assay: Anticonvulsant activity in albino mouse at 30 mg/kg, ip after 4 hrs by PTZ test; assay type: functional, organism-based; parameters: dose 30 mg/kg; how it was run: as §2
Mus musculus [12] = assay: Anticonvulsant activity in albino mouse at 100 mg/kg, ip after 0.5 hrs by PTZ test; assay type: functional, organism-based; parameters: dose 100 mg/kg; how it was run: as §2
Mus musculus [13] = assay: Anticonvulsant activity in albino mouse at 300 mg/kg, ip after 4 hrs by PTZ test; assay type: functional, organism-based; parameters: dose 300 mg/kg; how it was run: as §2
Mus musculus [14] = assay: Anticonvulsant activity in albino mouse at 30 mg/kg, ip after 0.5 hrs by MES test; assay type: functional, organism-based; parameters: dose 30 mg/kg; how it was run: as §2
Mus musculus [15] = assay: Toxicity in albino mouse at 30 mg/kg, ip after 4 hrs by rotarod test; assay type: organism-based; parameters: dose 30 mg/kg, route intraperitoneal; conditions: in vivo; how it was run: as §1
Mus musculus [16] = assay: Anticonvulsant activity in albino mouse at 30 mg/kg, ip after 0.5 hrs by PTZ test; assay type: functional, organism-based; parameters: dose 30 mg/kg; how it was run: as §2
Mus musculus [17] = assay: Anticonvulsant activity in albino mouse at 100 mg/kg, ip after 0.5 hrs by MES test; assay type: functional, organism-based; parameters: dose 100 mg/kg; how it was run: as §2
Mus musculus [18] = assay: Anticonvulsant activity in albino mouse at 100 mg/kg, ip after 4 hrs by MES test; assay type: functional, organism-based; parameters: dose 100 mg/kg; how it was run: as §2
Mus musculus [19] = assay: Anticonvulsant activity in albino mouse at 300 mg/kg, ip after 0.5 hrs by MES test; assay type: functional, organism-based; parameters: dose 300 mg/kg; how it was run: as §2
Mus musculus [20] = assay: Anticonvulsant activity in albino mouse at 300 mg/kg, ip after 4 hrs by MES test; assay type: functional, organism-based; parameters: dose 300 mg/kg; how it was run: as §2

| Compound | Activity (Mus musculus [1]) | Activity (Mus musculus [2]) | Activity (Mus musculus [3]) | Activity (Mus musculus [4]) | Activity (Mus musculus [5]) | ED50 (Mus musculus [6]) | Activity (Mus musculus [7]) | Activity (Mus musculus [8]) | Activity (Mus musculus [9]) | Ratio ED50 (Mus musculus [10]) | Activity (Mus musculus [11]) | Activity (Mus musculus [12]) | Activity (Mus musculus [13]) | Activity (Mus musculus [14]) | Activity (Mus musculus [15]) | Activity (Mus musculus [16]) | Activity (Mus musculus [17]) | Activity (Mus musculus [18]) | Activity (Mus musculus [19]) | Activity (Mus musculus [20]) |
| --- | --- | --- | --- | --- | --- | --- | --- | --- | --- | --- | --- | --- | --- | --- | --- | --- | --- | --- | --- | --- |
| CCCC(CCC)CNS(=O)(=O)NCC(=O)OC | Non-toxic | Non-toxic | inactive | Non-toxic | Non-toxic | 139 µmol/kg | inactive | inactive | Non-toxic | 7.3 | inactive | inactive | inactive | inactive | Non-toxic | inactive | – | – | – | – |
| COC(=O)[C@@H](C)NS(=O)(=O)NC(=O)OC(C)(C)C | Non-toxic | Non-toxic | inactive | Non-toxic | Non-toxic | – | inactive | inactive | Non-toxic | – | inactive | inactive | inactive | inactive | Non-toxic | inactive | inactive | inactive | inactive | inactive |
| CCCCNS(=O)(=O)NCCC(=O)OC | Non-toxic | Non-toxic | inactive | Non-toxic | Non-toxic | 71 µmol/kg | – | inactive | Non-toxic | 14.2 | inactive | inactive | inactive | – | Non-toxic | inactive | – | – | – | – |
| COC(=O)CNS(=O)(=O)N(Cc1ccccc1)C(=O)OC(C)(C)C | Non-toxic | Non-toxic | inactive | Non-toxic | Non-toxic | – | inactive | inactive | Non-toxic | – | inactive | inactive | inactive | inactive | Non-toxic | inactive | inactive | inactive | inactive | inactive |
| COC(=O)CCNS(=O)(=O)NCc1ccccc1 | Non-toxic | Non-toxic | inactive | Non-toxic | Non-toxic | – | inactive | inactive | Non-toxic | – | – | inactive | inactive | inactive | Non-toxic | inactive | – | inactive | – | inactive |
| COC(=O)[C@@H](NS(=O)(=O)N[C@H](C(=O)OC)C(C)C)C(C)C | Non-toxic | Non-toxic | inactive | Non-toxic | Non-toxic | – | inactive | inactive | Non-toxic | – | inactive | inactive | inactive | inactive | Non-toxic | inactive | – | inactive | – | inactive |
| CCCC(CCC)CN(C(=O)OC(C)(C)C)S(=O)(=O)NCC(=O)OC | Non-toxic | Non-toxic | inactive | Non-toxic | Non-toxic | – | inactive | inactive | Non-toxic | – | inactive | inactive | inactive | inactive | Non-toxic | inactive | inactive | inactive | inactive | – |
| COC(=O)CNS(=O)(=O)NC(=O)OC(C)(C)C | Non-toxic | Non-toxic | inactive | Non-toxic | Non-toxic | – | inactive | inactive | Non-toxic | – | inactive | inactive | inactive | inactive | Non-toxic | inactive | inactive | inactive | inactive | inactive |
| COC(=O)CCNS(=O)(=O)NCCC(=O)OC | Non-toxic | Non-toxic | inactive | Non-toxic | Non-toxic | – | inactive | inactive | Non-toxic | – | inactive | inactive | inactive | inactive | Non-toxic | inactive | – | inactive | – | inactive |
| COC(=O)[C@H](C)NS(=O)(=O)N[C@@H](C)C(=O)OC | Non-toxic | Non-toxic | inactive | Non-toxic | Non-toxic | – | inactive | inactive | Non-toxic | – | inactive | inactive | inactive | inactive | Non-toxic | inactive | inactive | inactive | inactive | inactive |
| COC(=O)CNS(=O)(=O)NCc1ccccc1 | Non-toxic | Non-toxic | inactive | Non-toxic | Non-toxic | – | inactive | inactive | Non-toxic | – | inactive | inactive | inactive | inactive | Non-toxic | inactive | inactive | inactive | inactive | inactive |
| COC(=O)CCNS(=O)(=O)NC1CCCCC1 | Non-toxic | Non-toxic | – | Non-toxic | Non-toxic | – | inactive | – | Non-toxic | – | – | – | – | inactive | Non-toxic | – | – | – | inactive | inactive |
| CCCC(CCC)CN(C(=O)OC(C)(C)C)S(=O)(=O)NCCC(=O)OC | Non-toxic | Non-toxic | inactive | Non-toxic | Non-toxic | – | inactive | inactive | Non-toxic | – | inactive | inactive | inactive | inactive | Non-toxic | inactive | inactive | inactive | inactive | inactive |
| COC(=O)CCNS(=O)(=O)NC(=O)OC(C)(C)C | Non-toxic | Non-toxic | inactive | Non-toxic | Non-toxic | – | inactive | inactive | Non-toxic | – | inactive | inactive | inactive | inactive | Non-toxic | inactive | inactive | inactive | – | inactive |
